Experimental data from ChEMBL document CHEMBL1932986, “Synthesis and in vitro antimycobacterial activity of compounds derived from (R)- and (S)-2-amino-1-butanol - The crucial role of the configuration” (Eur J Med Chem, 2012).
Activity calls are given as the source filed them. The rule behind the calls is not given here.

Experiments:
Acinetobacter johnsonii [1] = test: Antibacterial activity against Acinetobacter johnsonii ATCC 17909 at 2 mg/ml after 24 hrs by agar diffusion test; format: functional
Procedure, shortened: (§1)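 Agar diffusion: wells in agar filled with […] DMSO solution of compound at various concentrations; diameter of clear zone around application point measured. Bacteria grown 24 h at 37 °C on nutrient agar. Compounds first screened at 50 mg/ml; those active then tested at lower concentrations. Bracketed value = lowest concentration (mg/ml) giving zone >11 mm, reported only if activity retained at ≤1.25 mg/ml.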

Priestia megaterium [2] = test: Antibacterial activity against Bacillus megaterium NRRL 1353895 at 50 mg/ml after 24 hrs by agar diffusion test; format: functional; procedure, shortened: as §1
Micrococcus luteus [3] = test: Antibacterial activity against Sarcina lutea ATCC 9341 at 2 mg/ml after 24 hrs by agar diffusion test; format: functional, organism-based; procedure, shortened: as §1
Escherichia coli [4] = test: Antibacterial activity against Escherichia coli ATCC 8739 at 50 mg/ml after 24 hrs by agar diffusion test; format: functional; details: ATCC 8739, 24 h, read-out: DIZ; procedure, shortened: as §1
Priestia megaterium [5] = test: Antibacterial activity against Bacillus megaterium NRRL 1353895 at 2 mg/ml after 24 hrs by agar diffusion test; format: functional, organism-based; procedure, shortened: as §1
Penicillium chrysogenum [6] = test: Antifungal activity against Penicillium chrysogenum CECT 2802 at 2 mg/ml after 72 hrs by agar diffusion test; format: functional, organism-based
Procedure, shortened: (§2)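 Agar diffusion: yeasts grown on yeast peptone dextrose agar and fungi on potato dextrose agar. Wells are filled with […] of compound solution in DMSO at various concentrations, and the clear-zone diameter is measured. Bracketed values give the lowest concentration (mg/ml) that produces a zone >11 mm. A first screen is run at 50 mg/ml.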

Bacillus subtilis [7] = test: Antibacterial activity against Bacillus subtilis ATCC 6633 at 2 mg/ml after 24 hrs by agar diffusion test; format: functional, organism-based; procedure, shortened: as §1
Staphylococcus aureus [8] = test: Antibacterial activity against Staphylococcus aureus NRRL B 313 at 50 mg/ml after 24 hrs by agar diffusion test; format: functional
Procedure, shortened: (§3)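 Agar diffusion: bacteria grown 24 h at 37 °C on nutrient agar. Wells in the agar are filled with […] of compound solution in DMSO at various concentrations. The diameter of the clear zone around the application point is measured. Bracketed values give the lowest concentration (mg/ml) that produces a zone >11 mm. A first screen is run at 50 mg/ml.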

Saccharomyces cerevisiae [9] = test: Antifungal activity against Saccharomyces cerevisiae ATCC 9763 at 2 mg/ml after 72 hrs by agar diffusion test; format: functional, organism-based; procedure, shortened: as §2
Bacillus cereus [10] = test: Antibacterial activity against Bacillus cereus ATCC 11778 at 2 mg/ml after 24 hrs by agar diffusion test; format: functional, organism-based; procedure, shortened: as §1
Bacillus [11] = test: Antibacterial activity against Bacillus idosus B 241 at 50 mg/ml after 24 hrs by agar diffusion test; format: functional; procedure, shortened: as §1
[12] = tested on: Mycobacterium tuberculosis; test: Antimycobacterial activity against Mycobacterium tuberculosis H37Rv after 45 days; format: functional
Procedure, shortened: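 Canetti proportion method. Compound in DMSO is added to Löwenstein–Jensen egg medium before coagulation (30 min, 85 °C), tested at three levels plus a lower one where needed. Tubes are inoculated with H37Rv at 10⁵ cells/ml and incubated 45 days at 37 °C. Colony counts versus drug-free control give percentage inhibition.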

Penicillium chrysogenum [13] = test: Antifungal activity against Penicillium chrysogenum CECT 2802 at 50 mg/ml after 72 hrs by agar diffusion test; format: functional; procedure, shortened: as §2
Bacillus [14] = test: Antibacterial activity against Bacillus idosus B 241 at 2 mg/ml after 24 hrs by agar diffusion test; format: functional, organism-based; procedure, shortened: as §1
Acinetobacter johnsonii [15] = test: Antibacterial activity against Acinetobacter johnsonii ATCC 17909 at 50 mg/ml after 24 hrs by agar diffusion test; format: functional; procedure, shortened: as §1
Bacillus mycoides [16] = test: Antibacterial activity against Bacillus mycoides DSMZ 274 at 50 mg/ml after 24 hrs by agar diffusion test; format: functional; procedure, shortened: as §1
Candida tropicalis [17] = test: Antifungal activity against Candida tropicalis ATCC 20336 at 2 mg/ml after 72 hrs by agar diffusion test; format: functional, organism-based; procedure, shortened: as §2
Bacillus mycoides [18] = test: Antibacterial activity against Bacillus mycoides DSMZ 274 at 2 mg/ml after 24 hrs by agar diffusion test; format: functional, organism-based; procedure, shortened: as §1
Micrococcus luteus [19] = test: Antibacterial activity against Micrococcus luteus ATCC 9631 at 2 mg/ml after 24 hrs by agar diffusion test; format: functional, organism-based; procedure, shortened: as §1
Bacillus cereus [20] = test: Antibacterial activity against Bacillus cereus ATCC 11778 at 50 mg/ml after 24 hrs by agar diffusion test; format: functional; procedure, shortened: as §1
Bacillus subtilis [21] = test: Antibacterial activity against Bacillus subtilis ATCC 6633 at 50 mg/ml after 24 hrs by agar diffusion test; format: functional; procedure, shortened: as §1
Escherichia coli [22] = test: Antibacterial activity against Escherichia coli ATCC 8739 at 2 mg/ml after 24 hrs by agar diffusion test; format: functional, organism-based; procedure, shortened: as §1
Candida tropicalis [23] = test: Antifungal activity against Candida tropicalis ATCC 20336 at 50 mg/ml after 72 hrs by agar diffusion test; format: functional; procedure, shortened: as §2
Micrococcus luteus [24] = test: Antibacterial activity against Sarcina lutea ATCC 9341 at 50 mg/ml after 24 hrs by agar diffusion test; format: functional; procedure, shortened: as §3
Staphylococcus aureus [25] = test: Antibacterial activity against Staphylococcus aureus NRRL B 313 at 2 mg/ml after 24 hrs by agar diffusion test; format: functional, organism-based; procedure, shortened: as §3
Micrococcus luteus [26] = test: Antibacterial activity against Micrococcus luteus ATCC 9631 at 50 mg/ml after 24 hrs by agar diffusion test; format: functional; procedure, shortened: as §1
Saccharomyces cerevisiae [27] = test: Antifungal activity against Saccharomyces cerevisiae ATCC 9763 at 50 mg/ml after 72 hrs by agar diffusion test; format: functional; procedure, shortened: as §2

CC[C@H](CO)N1C(=O)c2ccccc2C1=O
diameter of the inhibition zone (DIZ) (Acinetobacter johnsonii [1]): inactive | diameter of the inhibition zone (DIZ) (Priestia megaterium [2]): inactive | diameter of the inhibition zone (DIZ) (Micrococcus luteus [3]): inactive | zone of inhibition at 50000 µg/mL (Escherichia coli [4]): 11 mm | diameter of the inhibition zone (DIZ) (Priestia megaterium [5]): inactive | diameter of the inhibition zone (DIZ) (Penicillium chrysogenum [6]): inactive | diameter of the inhibition zone (DIZ) (Bacillus subtilis [7]): inactive | diameter of the inhibition zone (DIZ) (Staphylococcus aureus [8]): inactive | diameter of the inhibition zone (DIZ) (Saccharomyces cerevisiae [9]): inactive | diameter of the inhibition zone (DIZ) (Bacillus cereus [10]): inactive | diameter of the inhibition zone (DIZ) (Bacillus [11]): inactive | MIC [12]: > 22.8 µM | diameter of the inhibition zone (DIZ) (Penicillium chrysogenum [13]): inactive | diameter of the inhibition zone (DIZ) (Bacillus [14]): inactive | diameter of the inhibition zone (DIZ) (Acinetobacter johnsonii [15]): inactive | diameter of the inhibition zone (DIZ) (Bacillus mycoides [16]): inactive | diameter of the inhibition zone (DIZ) (Candida tropicalis [17]): inactive | diameter of the inhibition zone (DIZ) (Bacillus mycoides [18]): inactive | diameter of the inhibition zone (DIZ) (Micrococcus luteus [19]): inactive | diameter of the inhibition zone (DIZ) (Bacillus cereus [20]): inactive | diameter of the inhibition zone (DIZ) (Bacillus subtilis [21]): inactive | diameter of the inhibition zone (DIZ) (Escherichia coli [22]): inactive | diameter of the inhibition zone (DIZ) (Candida tropicalis [23]): inactive | diameter of the inhibition zone (DIZ) (Micrococcus luteus [24]): inactive | diameter of the inhibition zone (DIZ) (Staphylococcus aureus [25]): inactive | diameter of the inhibition zone (DIZ) (Micrococcus luteus [26]): inactive | diameter of the inhibition zone (DIZ) (Saccharomyces cerevisiae [27]): inactive
